From ChEMBL document CHEMBL1124089, “Binaltorphimine-related bivalent ligands and their kappa opioid receptor antagonist selectivity” (J Med Chem, 1988)

Tests used:
[1] = biological target: Kappa-type opioid receptor (Cavia porcellus) (UniProt P41144); assay: Antagonistic activity for Opioid receptor kappa 1 in guinea pig ileal longitudinal muscle at 20 nM; type: functional
[2] = biological target: Delta-type opioid receptor (Mus musculus) (UniProt P32300); assay: Ratio of IC50 DADLE and antagonist binding to delta opioid receptor
Sequence of Delta-type opioid receptor (Mus musculus) (P32300 whole entry): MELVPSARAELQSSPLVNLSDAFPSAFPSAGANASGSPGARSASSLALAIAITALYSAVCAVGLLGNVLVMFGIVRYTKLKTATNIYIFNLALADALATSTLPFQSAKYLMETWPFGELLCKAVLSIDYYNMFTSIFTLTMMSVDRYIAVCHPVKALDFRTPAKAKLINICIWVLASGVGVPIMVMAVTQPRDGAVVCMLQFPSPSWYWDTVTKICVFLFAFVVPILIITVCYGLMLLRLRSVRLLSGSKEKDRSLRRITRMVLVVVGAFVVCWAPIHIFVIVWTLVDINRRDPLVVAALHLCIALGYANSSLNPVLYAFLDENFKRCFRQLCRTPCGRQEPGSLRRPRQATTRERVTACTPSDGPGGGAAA

[3] = biological target: T1, Opioid receptor (mu and kappa) (Cavia porcellus) (UniProt P41144+P97266); assay: Ratio of IC50 ethylketazocine and antagonist binding to opioid receptor; type: protein assay
T1 sequence (P41144 whole entry, looked up): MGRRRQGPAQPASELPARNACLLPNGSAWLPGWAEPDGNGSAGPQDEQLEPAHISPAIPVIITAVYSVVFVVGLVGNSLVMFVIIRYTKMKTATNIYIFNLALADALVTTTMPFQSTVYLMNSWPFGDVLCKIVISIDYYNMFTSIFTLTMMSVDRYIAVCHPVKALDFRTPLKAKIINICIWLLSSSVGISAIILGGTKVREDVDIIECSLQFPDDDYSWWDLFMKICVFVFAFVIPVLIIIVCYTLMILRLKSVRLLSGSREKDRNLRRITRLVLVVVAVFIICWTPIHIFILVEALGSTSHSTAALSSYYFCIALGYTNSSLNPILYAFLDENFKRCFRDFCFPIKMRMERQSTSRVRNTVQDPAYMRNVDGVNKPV
T1 sequence (P97266 whole entry, looked up): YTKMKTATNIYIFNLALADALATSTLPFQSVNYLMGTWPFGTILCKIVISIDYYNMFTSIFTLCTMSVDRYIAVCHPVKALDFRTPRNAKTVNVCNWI

[4] = Ratio of IC50 morphine and antagonist binding to opioid receptor
[5] = biological target: Delta-type opioid receptor (Mus musculus) (UniProt P32300); assay: Antagonistic activity for Opioid receptor delta 1 in mouse vas deferens preparation at 100 nM; type: functional
[6] = biological target: Mu-type opioid receptor (Cavia porcellus) (UniProt P97266); assay: Antagonistic activity for Opioid receptor mu 1 in guinea pig ileal longitudinal muscle at 100 nM; type: functional
Sequence of Mu-type opioid receptor (Cavia porcellus) (P97266 whole entry): as the sequence (P97266 whole entry, looked up) above

[7] = biological target: Kappa-type opioid receptor (Cavia porcellus) (UniProt P41144); assay: Antagonistic activity for Opioid receptor kappa 1 of guinea pig ileal longitudinal muscle at 100 nM; type: functional
[8] = Ratio of antagonistic activity for delta and kappa receptors; type: functional
Method in brief: (§1)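 Selectivity ratios mu/kappa and delta/kappa calculated from Ke values; Ke = [antagonist]/(IC50 ratio − 1), using ethylketazocine (kappa) and morphine (mu) in GPI and DADLE (delta) in MVD.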

[9] = biological target: T1, Opioid receptor (mu and kappa) (Cavia porcellus); assay: Ratio of antagonistic activity for mu and kappa receptors; type: functional; method in brief: as §1
[10] = biological target: Mu-type opioid receptor (Cavia porcellus) (UniProt P97266); conditions: 100 nM
[11] = biological target: Delta-type opioid receptor (Mus musculus) (UniProt P32300); conditions: Vas deferens, 20 nM
[12] = biological target: Delta-type opioid receptor (Mus musculus, UniProt P32300); assay: Agonistic activity in mouse vas deferens; type: functional, tissue-based
Sequence of Delta-type opioid receptor (P32300 whole entry): as the sequence (P32300 whole entry) above

[13] = biological target: T2, Opioid receptor (mu and kappa) (Cavia porcellus, UniProt P41144+P97266); assay: Agonistic activity in guinea pig ileal longitudinal muscle; type: functional, tissue-based, Muscle tissue
[14] = biological target: Delta-type opioid receptor (Mus musculus) (UniProt P32300); conditions: Vas deferens, 200 nM
[15] = biological target: Mu-type opioid receptor (Cavia porcellus) (UniProt P97266); conditions: 20 nM
[16] = biological target: T2, Opioid receptor (mu and kappa); assay: Agonistic activity in guinea pig ileal longitudinal muscle after beta-FNA (200 nM) 60 min treatment; type: functional, tissue-based, Muscle tissue
Method in brief: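 GPI pretreated with beta-FNA so that functional mu receptors are absent; agonist IC50 determined in this tissue and compared with IC50 in untreated GPI.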

[17] = biological target: Delta-type opioid receptor (Mus musculus) (UniProt P32300); assay: Antagonistic activity for Opioid receptor delta 1 in mouse vas deferens at 200 nM; type: functional, tissue-based
[18] = biological target: Mu-type opioid receptor (Cavia porcellus) (UniProt P97266); assay: Antagonistic activity for Opioid receptor mu 1 in guinea pig ileal longitudinal muscle at 200 nM; type: functional
[19] = biological target: Kappa-type opioid receptor (Cavia porcellus) (UniProt P41144); assay: Antagonistic activity for Opioid receptor kappa 1 in guinea pig ileal longitudinal muscle at 200 nM; type: functional
[20] = biological target: Delta-type opioid receptor (Mus musculus) (UniProt P32300); assay: Ratio of IC50 DADLE and antagonist binding to delta opioid receptor; Not calculated

Sequence of Kappa-type opioid receptor (Cavia porcellus) (P41144 whole entry): as the sequence (P41144 whole entry, looked up) above

Row | Compound | Ratio [2] | Ratio [3] | Ratio [4] | Ke [7] | Selectivity ratio [8] | Selectivity ratio [9] | IC50 [12] | IC50 [13] | also measured
1 | COc1ccc2c3c1O[C@H]1c4[nH]c5c(c4C[C@@]4(O)[C@@H](C2)N(CC2CC2)CC[C@]314)C[C@@]1(O)[C@H]2Cc3ccc(OC)c4c3[C@@]1(CCN2CC1CC1)[C@H]5O4 | 0.6 | 3.8 | 0.8 |  |  |  |  |  | Ke [1]: 7.1 nM
2 | CC(=O)O[C@@]12Cc3c([nH]c4c3C[C@@]3(OC(C)=O)[C@H]5Cc6ccc(O)c7c6[C@@]3(CCN5CC3CC3)[C@H]4O7)[C@@H]3Oc4c(O)ccc5c4[C@@]31CCN(CC1CC1)[C@@H]2C5 | 9.2 | 261 | 3.4 | 0.38 nM | 32 | 111 |  |  | Ke [5]: 12 nM; Ke [6]: 42 nM
3 | Cn1c2c(c3c1[C@@H]1Oc4c(O)ccc5c4[C@@]14CCN(CC1CC1)[C@H](C5)[C@]4(O)C3)C[C@@]1(O)[C@H]3Cc4ccc(O)c5c4[C@@]1(CCN3CC1CC1)[C@H]2O5 | 4.5 | 148 | 2.8 | 0.14 nM | 41 | 79 |  |  | Ke [10]: 11 nM; Ke [11]: 5.7 nM
4 | CN1CC[C@]23c4c5ccc(O)c4O[C@H]2c2[nH]c4c(c2C[C@H]3[C@H]1C5)C[C@H]1[C@H]2Cc3ccc(O)c5c3[C@@]1(CCN2C)[C@H]4O5 | 0.85 | 0.79 | 0.68 |  |  |  | 52 nM | 53 nM | 
5 | Oc1ccc2c3c1O[C@H]1c4[nH]c5c(c4C[C@@]4(O)[C@@H](C2)N(CC2CC2)CC[C@]314)C[C@@]1(O)[C@H]2Cc3ccc(O)c4c3[C@@]1(CCN2CC1CC1)[C@H]5O4 | 2 | 49.1 | 2.6 | 0.41 nM | 49 | 32 |  |  | Ke [14]: 20 nM; Ke [15]: 13 nM
6 | Oc1ccc2c3c1O[C@H]1c4[nH]ccc4C[C@@]4(O)[C@@H](C2)N(CC2CC2)CC[C@]314 | 32.3 | 49.5 | 155 | 2.1 nM | 1.5 | 0.3 |  |  | Ke [5]: 3.2 nM; Ke [6]: 0.65 nM
7 | CN1CC[C@]23c4c5ccc(O)c4O[C@H]2c2[nH]c4c(c2C[C@@]3(O)[C@H]1C5)C[C@@]1(O)[C@H]2Cc3ccc(O)c5c3[C@@]1(CCN2C)[C@H]4O5 | 1.1 | 1.6 | 0.88 |  |  |  | 170 nM | 250 nM | IC50 [16]: 2630 nM
8 | COc1ccc2c3c1O[C@H]1c4[nH]c5c(c4C[C@@]4(O)[C@@H](C2)N(CC2CC2)CC[C@]314)C[C@@]1(O)[C@H]2Cc3ccc(O)c4c3[C@@]1(CCN2CC1CC1)[C@H]5O4 | 5.4 | 153 | 6.3 |  | 35 | 29 |  |  | Ke [17]: 45 nM; Ke [18]: 38 nM; Ke [19]: 1.3 nM
9 | COc1ccc2c3c1O[C@H]1c4[nH]c5c(c4C[C@H]4[C@@H](C2)N(C)CC[C@]314)C[C@H]1[C@H]2Cc3ccc(OC)c4c3[C@@]1(CCN2C)[C@H]5O4 | 0.93 | 0.43 | 0.51 |  |  |  | 1000 nM | 330 nM | 
10 | CC(=O)Oc1ccc2c3c1O[C@H]1c4[nH]c5c(c4C[C@@]4(OC(C)=O)[C@@H](C2)N(CC2CC2)CC[C@]314)C[C@@]1(OC(C)=O)[C@H]2Cc3ccc(OC(C)=O)c4c3[C@@]1(CCN2CC1CC1)[C@H]5O4 |  | 1.6 | 1.2 |  |  |  |  |  | Ratio [20]: 1.4
